Rows were chosen to be rich in hits. Some 1.9% of all compounds tested hit in one or more screens of this group.
APJ antag = antagonists of human APJ apelin receptor; inhibition, % at 20 µM; P35414; CHO-K1 APJ beta-arrestin complementation, luminescence; actives 0.32% (n = 330,000); AID 2521;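 active means inhibition above about 40% at 20 µM, limit read from the data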;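 further: cells challenged with 10 nM apelin-13 agonist together with compound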
Target sequence (P35414 whole entry, looked up): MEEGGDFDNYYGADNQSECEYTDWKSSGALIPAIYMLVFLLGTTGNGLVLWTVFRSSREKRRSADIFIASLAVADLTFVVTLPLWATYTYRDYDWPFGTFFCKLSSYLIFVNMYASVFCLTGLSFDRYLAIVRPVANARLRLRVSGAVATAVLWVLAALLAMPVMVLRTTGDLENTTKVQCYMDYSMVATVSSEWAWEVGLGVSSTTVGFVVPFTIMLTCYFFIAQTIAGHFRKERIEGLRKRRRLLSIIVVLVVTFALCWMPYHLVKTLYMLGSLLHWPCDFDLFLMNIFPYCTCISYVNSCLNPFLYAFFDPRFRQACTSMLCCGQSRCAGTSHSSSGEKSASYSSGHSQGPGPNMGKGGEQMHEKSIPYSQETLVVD
EBI2 block = blocks human EBI2 receptor beta-arrestin signaling; actives 0.81% (n = 360,000); EBI2 beta-arrestin recruitment, luminescence, 7a,25-OHC stimulated; inhibition, % at 5 µM; P32249; in the data active means inhibition above about 38%;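 further: enzyme fragment complementation signal reports receptor beta-arrestin coupling in cells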
Target sequence (P32249 whole entry, looked up, the tested form may be a part): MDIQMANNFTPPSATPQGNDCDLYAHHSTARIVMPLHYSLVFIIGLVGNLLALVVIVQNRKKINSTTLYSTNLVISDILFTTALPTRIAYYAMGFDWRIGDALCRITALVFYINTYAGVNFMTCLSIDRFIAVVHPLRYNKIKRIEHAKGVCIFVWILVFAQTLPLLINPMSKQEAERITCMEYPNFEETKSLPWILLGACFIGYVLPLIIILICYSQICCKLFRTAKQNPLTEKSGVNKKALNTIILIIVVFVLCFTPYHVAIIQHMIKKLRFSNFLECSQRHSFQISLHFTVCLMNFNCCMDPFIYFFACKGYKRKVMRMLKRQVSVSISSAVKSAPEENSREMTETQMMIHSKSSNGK
CCR6 antag = CCR6 (human) receptor antagonism. actives 0.49% (n = 340,000). AID 493098. inhibition, % at 20 µM. CHO-K1 CCR6 PathHunter beta-arrestin, luminescence, CCL20-stimulated;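 active means compounds whose inhibition of the agonist-driven luminescence signal at 20 µM reaches about 50%, limit read from the data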;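 further: cells stimulated with CCL20 at 14 nM final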
APJ agonist = agonists of human APJ apelin receptor; actives 0.11% (n = 330,000); activation, % at 20 µM; P35414; CHO-K1 APJ PathHunter beta-arrestin, luminescence; 0% DMSO wells, 100% apelin;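 active means activation more than six SD over the plate average, tested at 20 µM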
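system = engineered CHO-K1 APJ arrestin reporter cells | input = 1000 cells per well | timing = overnight seeding, 90 min compound at 25 °C, 1 h detection | measured by = enzyme-fragment complementation luminescence | read-out = beta-arrestin recruitment to APJ as agonist activity, luminescent signal | control set = negative DMSO alone, positive Apelin-13 at 10 nM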
CXCR6 block = CXCR6 (human) receptor inhibition | inhibition, % at 20 µM | O00574 | CHO-K1 PathHunter CXCR6 beta-arrestin, luminescence | actives 0.36% (n = 360,000); in the data active means inhibition above about 34%, passing the limit was not always enough;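 further: antagonist mode with CXCL16 agonist at 10 nM final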
H9c2 TAG inh = inhibitors of triacylglycerol accumulation; H9c2 cells, Nile Red lipid (TAG) fluorescence; cells loaded with 200 µM oleic acid; inhibition, % at 12.5 µM; actives 0.66% (n = 230,000);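 active means pattern-corrected inhibition of lipid staining of at least 50% with the nuclear-stain viability signal not falling by more than 50%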
H9c2 TAG conf = confirmation of triacylglycerol accumulation inhibitors; inhibition, % at 12.5 µM; H9c2 lipid accumulation, Nile Red fluorescence; cells loaded with 200 µM oleic acid; actives 71% (n = 990); shares compounds with H9c2 TAG inh;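 active means mean inhibition across replicates of 40% or more; inactive means mean inhibition below 40%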
Large screens that a line does not name were inactive (follow-up assays come after a bar, where shown).

CCOC(=O)Nc1ccc2c(c1)C(=NNC(=S)NC)c1ccccc1-2	H9c2 TAG inh 58 (no result: APJ antag, CCR6 antag, APJ agonist) | H9c2 TAG conf 70
O=C1CCCC2=C1C1(CCCC1)N=C(Nc1nc3cc(-c4ccccc4)ccc3o1)N2	H9c2 TAG inh 62 (no result: APJ antag, CCR6 antag, APJ agonist) | H9c2 TAG conf 71
Cc1ccc(CNC(=O)c2ccc(N3CCC4(CC3)CC(c3ccccc3)=NO4)c(NC(=O)c3ccc(Cl)c([N+](=O)[O-])c3)c2)cc1	H9c2 TAG inh 51 | H9c2 TAG conf inactive
COc1cccc(C(=O)OCC(=O)Nc2cc(C)on2)c1OC	none
COc1ccc(/C=C2\SC(=Nc3ccccc3OC)NC2=O)cc1	none (no result: H9c2 TAG inh)
O=C(NCCOc1nc(N2CCOCC2)nc(N2CCOCC2)n1)Nc1ccccc1	H9c2 TAG inh 54 | H9c2 TAG conf inactive
O=C(NCc1ccncc1)C1CCN(S(=O)(=O)c2cccc(C(F)(F)F)c2)CC1	none (no result: H9c2 TAG inh)
Cc1cccc(NC(=O)C(C)Sc2nc3ccccc3c(=O)n2CCCN2CCOCC2)c1 (centres undefined)	H9c2 TAG inh 53 | H9c2 TAG conf 57
CC(=O)O[C@H]1C(=O)[C@]2(C)[C@H]([C@H](OC(=O)c3ccccc3)[C@]3(O)C[C@H](OC(=O)[C@H](O)[C@@H](NC(=O)c4ccccc4)c4ccccc4)C(C)=C1C3(C)C)[C@]1(OC(C)=O)CO[C@@H]1C[C@@H]2O	H9c2 TAG inh 54 | H9c2 TAG conf 57
Cc1cccc2sc(N(CCCN(C)C)C(=O)c3ccc(S(=O)(=O)N4CCc5ccccc5C4)cc3)nc12	none
Cc1ccccc1OCCNc1cc(N2CC(C)NC(C)C2)ccc1[N+](=O)[O-] (centres undefined)	H9c2 TAG inh 56 | H9c2 TAG conf 62
Cc1cc(C)c2nc(-c3ccncc3)cc(C(=O)N3CCN(Cc4ccccc4Cl)CC3)c2c1	H9c2 TAG inh 62 | H9c2 TAG conf 59
Cc1cccc(NC(=O)c2ccc([N+](=O)[O-])o2)c1C	H9c2 TAG inh 71 | H9c2 TAG conf 62
Cc1cccc(C(=O)OCC(=O)NCCN2C(=O)CSC2=O)c1[N+](=O)[O-]	none
C=CCOc1ccc(C2NC(=O)c3ccccc3O2)cc1OC (centres undefined)	none (no result: APJ antag, CCR6 antag, APJ agonist)
CCC(=O)NC(Nc1sc2c(c1C(=O)OC)CCCC2)(C(F)(F)F)C(F)(F)F	H9c2 TAG inh 51 | H9c2 TAG conf inactive
Cc1ccc(-c2nn(-c3ccccc3)cc2/C=N/NC(=O)c2ccncc2)o1	none
O=C(CCC(=O)N1CCOc2ccc(Cl)cc21)NCCCN1CCC(Cc2ccccc2)CC1	H9c2 TAG inh 90 | H9c2 TAG conf 62
COc1cc(-c2cc3nc(NCCOc4ccccc4)ccn3n2)cc(OC)c1OC	H9c2 TAG inh 54 (no result: APJ antag, CCR6 antag, APJ agonist) | H9c2 TAG conf 49
c1ccc2c(Cn3ccnc3)cccc2c1	none
CCCC(C(=O)N(C)CC(=O)Nc1ccc(N2CCOCC2)cc1)c1ccccc1 (centres undefined)	none
CCOc1ccc2nc(NC(=O)CN3CCN(C)CC3)sc2c1	H9c2 TAG inh 68 | H9c2 TAG conf inactive
COc1ccccc1N(C(=O)c1snc(C(N)=O)c1N)C(C(=O)NC1CCCC1)c1ccc2ncccc2c1 (centres undefined)	none (no result: H9c2 TAG inh)
CC(C)CC1Nc2ncnc(N3CCCCC3)c2N(Cc2ccccc2)C1=O (centres undefined)	none
O=C(COc1ccc(F)cc1)Nc1nc(-c2cccnc2)cs1	none (no result: APJ antag, CCR6 antag, APJ agonist)
COc1ccc(CNC(=O)C[C@H]2C[C@H](C(=O)N3CCCCC3)[C@@]3(CCc4ccccc4)c4[nH]c5ccc(Cl)cc5c4CCN3C2=O)cc1OC	H9c2 TAG inh 53 (no result: APJ antag, APJ agonist) | H9c2 TAG conf 84
COc1cccc(COC(=O)Cc2ccc(S(=O)(=O)N3CCOCC3)s2)c1OC	none
COc1ccc(C(=O)Nc2sc3c(c2C(=O)NCc2ccco2)CCCC3)cc1OC	H9c2 TAG inh 66 | H9c2 TAG conf 52
CCCc1[nH]n(-c2ccc([N+](=O)[O-])cc2)c(=O)c1C=NCCc1c[nH]c2ccccc12	H9c2 TAG inh 63 | H9c2 TAG conf 65
C=CCN1C(=O)c2ccc(C(=O)N3CCN(c4ccccc4OC)CC3)cc2C1=O	none
Cc1ccc(S(=O)(=O)N2CC(O)C[C@H]2C(=O)OCC(=O)N2CCN(c3ccc(F)cc3)CC2)cc1C (some centres undefined)	none (no result: APJ antag, APJ agonist)
COc1ccc(C(=O)Nc2ccc(Cl)cc2C(=O)NCc2ccco2)cc1OC	H9c2 TAG inh 52 | H9c2 TAG conf inactive
COc1cc2c(cc1OC)C(C)N(C(=O)c1cc3c(C)cc(C)cc3[nH]1)CC2 (centres undefined)	H9c2 TAG inh 54 | H9c2 TAG conf 59
COC(=O)/C=C/c1ccccc1S(=O)(=O)N(Cc1ccccc1)Cc1ccco1	H9c2 TAG inh 54 | H9c2 TAG conf 48
CC(C)C[C@H]1CNC(=S)N1CC1CCCN1C[C@H](CC(C)C)N1C[C@H](CC(C)C)N(CCc2ccccc2)C1=S (some centres undefined)	H9c2 TAG inh 74 (no result: APJ antag, APJ agonist) | H9c2 TAG conf 82
CCOc1cc(C(=O)N/N=C/c2cn(-c3ccccc3)nc2-c2cc3ccccc3o2)cc(OCC)c1OCC	H9c2 TAG inh 59 (no result: APJ antag, APJ agonist) | H9c2 TAG conf 63
CCCN=C1N(C)C[C@@H]2[C@@H]3C(=O)N(C)C(=O)[C@@H]3[C@](Cc3ccccc3)(C(=O)OC)N12	none (no result: APJ antag, APJ agonist)
COc1ccc(C2=NOC(C(=O)NCc3cccs3)C2)cc1OC (centres undefined)	none (no result: EBI2 block, CXCR6 block, H9c2 TAG inh)
Oc1ccc(C[C@H]2CNC(=S)N2CC2CCCN2C[C@H](Cc2ccc(O)cc2)N2C[C@H](Cc3ccc(O)cc3)N(CC3CCCCCC3)C2=S)cc1 (some centres undefined)	H9c2 TAG inh 76 (no result: APJ antag, APJ agonist) | H9c2 TAG conf 72
Cn1ccsc1=NC(=O)c1cccc(C#N)c1	none (no result: H9c2 TAG inh)
Cc1ccc(/C=C2\CCC(C3CCCC3)C2=O)cc1 (centres undefined)	none (no result: H9c2 TAG inh)
COc1ccc(C2=NN(C(=O)CSc3ncccn3)C(c3ccc(OC)cc3)C2)cc1 (centres undefined)	none
COCCN1C(=O)c2ccccc2C(C(=O)Nc2ccc3c(c2)OCCO3)C1c1ccc(F)cc1 (centres undefined)	H9c2 TAG inh 57 | H9c2 TAG conf inactive
COc1cc2c(cc1NC(=O)Nc1cccc(C)c1)oc1ccccc12	H9c2 TAG inh 51 | H9c2 TAG conf inactive
COc1ccc(NC(=O)C2CCN(S(=O)(=O)c3ccc(Cl)c(C(F)(F)F)c3)CC2)cn1	none (no result: APJ antag, CCR6 antag, APJ agonist)
CC(C)[C@H]1COCCS(=O)(=O)N1Cc1ccccc1-c1ccccc1	none (no result: APJ antag, APJ agonist)
Cc1ccc(C2C(C=Nc3c(C)n(C)n(-c4ccccc4)c3=O)=C(c3ccccc3)Oc3ccccc32)cc1 (centres undefined)	H9c2 TAG inh 69 | H9c2 TAG conf 57
Fc1cccc(Nc2nc(-c3ccncc3)nc3ccccc23)c1	H9c2 TAG inh 69 | H9c2 TAG conf 63
